SUMO1-SIM PPI: alters human SUMO1 binding to SIM partners; actives 0.33% (n = 360,000); inhibition, % at 20 µM; SUMO1 binding to a labelled peptide, TR-FRET, 1 h; in the data active = inhibition above about 37%
Target sequence (P63165 whole entry, looked up): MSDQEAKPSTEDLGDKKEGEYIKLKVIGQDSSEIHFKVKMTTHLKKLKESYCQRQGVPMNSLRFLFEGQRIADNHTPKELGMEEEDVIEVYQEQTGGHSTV
STEP block: inhibitors of human striatal-enriched phosphatase STEP; P54829; recombinant STEP, OMFP fluorogenic substrate, fluorescence; inhibition, % at 20 µM; actives 0.25% (n = 360,000);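 active = inhibition at 20 µM, scaled per plate between control wells, above about 37%, limit read from the data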;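 note: 0% = DMSO with enzyme and substrate and 100% = substrate only without enzyme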
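material = STEP tyrosine phosphatase | reagent = fluorogenic phosphatase substrate OMFP at 25 µM final | doses = single compound dose of 20 µM, 1% DMSO final | schedule = 20 min reaction, room temperature, in the dark | measured by = fluorescence, 480/540 nm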
Rpn11 inh: inhibitors of human proteasome Rpn11 | AID 588493 | O00487 | actives 0.59% (n = 360,000) | human 26S proteasome, Ub4-pepOG fluorescence polarization; 20S core pre-blocked with epoxomicin | inhibition, % at 20 µM;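 active = inhibition at 20 µM, scaled to each plate's controls, above about 33%, limit read from the data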
DNMT1 inh: blocks human DNA methyltransferase DNMT1; P26358; DNMT1 molecular beacon, Hinp1I cleavage, fluorescence; inhibition (reported as % activation of signal), % at 10 µM; actives 0.83% (n = 360,000); in the data active = inhibition above about 50%
Scp-1 inhibitor: inhibitors of human Scp-1 phosphatase. actives 0.88% (n = 340,000). inhibition, % at 20 µM. Recombinant Scp1, phosphopeptide, malachite green phosphate absorbance. Q9GZU7;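 active = inhibition above about 50% at 20 µM, limit read from the data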;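 note: plate controls were DMSO wells with enzyme for no effect and wells lacking enzyme for full effect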
Target sequence (Q9GZU7 76-261 limits assumed): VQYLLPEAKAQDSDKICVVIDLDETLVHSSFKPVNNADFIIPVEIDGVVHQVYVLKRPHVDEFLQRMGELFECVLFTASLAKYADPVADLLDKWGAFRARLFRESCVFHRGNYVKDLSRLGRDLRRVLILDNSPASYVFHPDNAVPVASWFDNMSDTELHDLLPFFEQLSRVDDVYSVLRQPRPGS
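System: truncated SCP-1 phosphatase (76-261aa); medium: Tris acetate buffer pH 5.5 with MgCl2 and Tween-20; incubation: 45 min room-temperature reaction, 5 min colour, 30 min stabiliser; compound: single 20 µM dose, 1% DMSO; reagent: Phosphorylated 17-residue peptide substrate; read-out: % inhibition at 20 µM; technique: colorimetric free-phosphate detection, absorbance 630 nm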
LMPTP block: LMPTP (human) inhibition; inhibition, % at 20 µM; recombinant LMPTP-A, OMFP fluorogenic substrate, fluorescence intensity; AID 651560; actives 0.22% (n = 360,000); P24666;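 active = compounds that cut the enzyme signal by at least half of the control window in the single-dose screen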;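 note: plate controls were DMSO wells with enzyme plus substrate for no effect and substrate without enzyme for full effect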
Target sequence (P24666 whole entry, looked up): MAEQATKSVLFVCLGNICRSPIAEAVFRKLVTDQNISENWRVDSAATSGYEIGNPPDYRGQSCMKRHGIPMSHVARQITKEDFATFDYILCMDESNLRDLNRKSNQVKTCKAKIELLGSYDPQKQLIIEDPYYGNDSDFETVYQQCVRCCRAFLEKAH
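Material: LMPTP-A; amount: 0.625 nM enzyme; doses: single 20 µM dose; times: reaction 50 min, room temperature, dark; technique: fluorescence intensity of OMFP turnover product; benchmarks: no-enzyme and uninhibited controls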
DNMT1 inh conf: confirmation of human DNMT1 inhibitors | shares compounds with DNMT1 inh | DNMT1 molecular beacon HinP1I cleavage, fluorescence | inhibition, % at 10 µM | actives 8% (n = 2,300);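 active = average inhibition of at least 30% in the single-concentration confirmation test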
Beacon interf: shows spectral interference in the DNMT1 beacon assay; shares compounds with DNMT1 inh; DNMT1 molecular beacon spectral interference counterscreen, fluorescence 485/520; activation (fluorescence interference), % at 10 µM; actives 1% (n = 2,300);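 active = activation of at least 30% at 10 µM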;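 note: DNMT1 catalytic domain with a HinP1I cleavage step and a FAM/dabcyl DNA beacon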
* = called active by the depositor; . = no result given. The list is not random: actives were taken first. Their share in the collection is about 2.3%.

SMILES	SUMO1-SIM PPI	STEP block	Rpn11 inh	DNMT1 inh	Scp-1 inhibitor	LMPTP block	DNMT1 inh conf	Beacon interf
CCCCn1c(N)c(N(CC(C)C)C(=O)c2ccc(-c3ccc([N+](=O)[O-])cc3)o2)c(=O)[nH]c1=O	-20	-4	12	1	-1	-3	.	.
CCOc1cc(/C=C2/NC(=S)NC2=O)ccc1OCc1ccc([N+](=O)[O-])cc1	-6	8	8	52*	0	21	3	9
O=C(O)c1ccc(COc2ccccc2[N+](=O)[O-])o1	-6	0	-12	19	24	-1	.	.
CCCCCOc1ccc(/C=c2\sc3nc(=O)c(-c4ccccc4)nn3c2=O)cc1OC	6	1	-43	5	2	2	.	.
COC(=O)COc1ccc(/C=C2/SC(=O)N(CC(=O)N3CCCC3)C2=O)cc1Br	-15	-4	2	-1	-2	-1	.	.
Cc1ccc(NC(=O)c2ccc3c(c2)C(=O)N(c2ccccc2C)C3=O)nc1	-33	-5	1	80*	0	1	2	3
O=C(CCN1C(=O)/C(=C/c2cccc(Br)c2)SC1=S)NNC(=O)c1cccnc1	-13	-1	0	71*	1	11	3	-1
O=C(c1ccccc1)N1N=C(c2ccccc2)CC1c1cccs1 (centres undefined)	-1	1	4	89*	-19	5	1	4
Cc1ccc2nc(Nc3ccc4[nH]c(=O)[nH]c4c3)c(-n3nc(C)cc3C)nc2c1	-4	1	0	51*	-1	4	3	2
Cn1c2ccccc2c2cc(/C=N/NC(=O)c3cc(O)cc(O)c3)ccc21	38	12	-6	23	49	9	.	.
O=C1NN(c2ccccc2)C(=O)C1=Cc1ccccc1O	-12	1	-2	9	.	-2	.	.
COC(=O)Cn1c(=NC(=O)c2sc3ccccc3c2Cl)sc2cc(S(N)(=O)=O)ccc21	-5	4	-9	66*	1	33	3	-10
O=S(=O)(Nc1ncccn1)c1ccc(NC(=S)NCc2cccnc2)cc1	31	-4	6	0	-10	-1	.	.
COc1ccccc1Cc1c(-c2ccco2)nc2ccc(Br)cn12	12	2	4	71*	.	11	3	4
CCCCCCSc1ccc([C@@H]2[C@@H]3C(=O)N(C)C(=O)[C@@H]3[C@]3(C(=O)OC)CCCCN23)cc1	0	0	1	-7	-3	4	.	.
CC12CCC3c4ccc(O)cc4CCC3C1CCC2=O (centres undefined)	18	0	-6	0	-4	1	.	.
N#Cc1c(SCc2ccccc2)sc(C(=O)c2ccccc2)c1N	-8	18	5	-13	-16	2	.	.
O=C(Cc1ccc(Br)cc1)OCC(=O)c1ccc[nH]1	-2	1	4	-1	22	-1	.	.
O=C1CC(c2ccco2)CC(O)=C1C=NCC1CCNCC1 (centres undefined)	49*	0	-29	67*	-5	0	1	5
Cc1cc(Br)c(OCC(=O)NN)c2c1CCC2	4	2	-1	-1	1	-1	.	.
COc1ccc(C2c3c(-c4ccccc4O)n[nH]c3C(=O)N2Cc2ccco2)cc1 (centres undefined)	-1	0	6	66*	-14	3	1	2
Cn1cc(CN2C[C@H]3CC[C@H]2C3)c(-c2ccccc2F)n1	4	2	-7	58*	2	-1	4	3
Cn1c(CNC(=O)CCNC(=O)c2ccc(F)c(F)c2)cc(=O)n(C)c1=O	2	0	-6	-3	4	-1	.	.
CN(CC(=O)Nc1cccc(F)c1)C(=O)CN1c2cccc3cccc(c23)S1(=O)=O	-7	0	0	53*	43	16	1	1
Cc1nc2cc(C(=O)N3c4ccccc4CC3C)ccc2s1 (centres undefined)	1	0	1	1	-3	0	.	.
SMILES	SUMO1-SIM PPI	STEP block	Rpn11 inh	DNMT1 inh	Scp-1 inhibitor	LMPTP block	DNMT1 inh conf	Beacon interf
COc1ccc(C2=CC(=O)OC3(CCCCC3)O2)cc1	3	0	-4	2	-9	0	.	.
COC(=O)C1=COC(OC2OC(CO)C(O)C(O)C2O)C2C(C)CC(=O)C12 (centres undefined)	2	18	-17	74*	.	8	2	2
CCOc1ccc(/C=C/C(=O)c2cc(Br)ccc(=O)c2O)cc1	0	5	16	68*	-4	12	10	4
CN(Cc1ccccc1)C(=O)COC(=O)c1cc([N+](=O)[O-])ccc1N1CCOCC1	-25	-2	0	111*	-10	1	2	2
COC(=O)c1ccc(/C=N/Nc2nc3ccccc3[nH]2)cc1	-2	4	-3	-3	-4	0	.	.
CCOc1ccc(NC(=O)CCCc2cc(-c3ccc(OCC)cc3)on2)cc1	-2	5	5	57*	-7	0	1	4
CN(CC(=O)Nc1c(Cl)cccc1Cl)C(=O)CCc1nc2sc3c(c2c(=O)[nH]1)CCCC3	11	4	26	17	21	3	.	.
FC(F)(F)c1ccccc1-n1c(CN2CCCCC2)n[nH]c1=S	0	11	-2	-1	5	-2	.	.
COC(=O)c1cc(N/C(N)=N/c2nc(C)cc(C)n2)cc(C(=O)OC)c1	2	0	4	-3	.	-1	.	.
O=C(NC1CCCCC1)C(c1ccc(F)cc1)N(CCc1ccccc1)C(=O)CN1C(=O)c2ccccc2S1(=O)=O (centres undefined)	-2	-1	-26	59*	-6	1	5	2
Cc1ccc(OCC(=O)Nc2ccc(-c3nc4ncccc4o3)cc2)c(C)c1	4	-2	3	55*	5	12	4	4
Nc1c(C(=O)C2CC2)sc2nc(-c3cccs3)cc(C(F)(F)F)c12	-6	-48	.	68*	-7	-3	12	34*
Cc1ccc(CSc2nnc(-c3ccc4c(c3)OCO4)o2)cc1	-1	0	4	-6	-13	2	.	.
CN(/N=C/c1c[nH]c2ccccc12)c1cnn(-c2ccc(F)c(Cl)c2)c(=O)c1Cl	-1	-3	.	111*	3	1	3	8
CCCC(C)(C)C(=O)N1CCC1(C)C(=O)Nc1cccc2ccccc12 (centres undefined)	-7	1	-1	6	.	0	.	.
